Measured values: ChEMBL document CHEMBL1137088, “Distamycin analogues with enhanced lipophilicity: synthesis and antimicrobial activity” (2004)
≈ marks a conversion by molar mass, not a printed value. Calls of active or inactive are those of the source. No cut-off for these calls is given here.

Assays:
Aspergillus niger [1] = assay: Antifungal activity against Aspergillus niger IMI17454 strain.; format: functional; settings: Aspergillus niger; read-out: MIC
Aspergillus nidulans [2] = assay: Antifungal activity against Aspergillus nidulans CABI 0160037 strain; format: functional
Candida albicans = assay: Antifungal activity against Candida albicans NCPF 3179 strain.; format: functional; settings: Candida albicans; read-out: MIC
Escherichia coli = assay: Antibacterial activity against Escherichia coli NCTC 9001 strain.; format: functional, organism-based
[3] = Antibacterial activity against Enterobacter cloacae NCTC 10005 strain; format: functional
Klebsiella aerogenes [4] = assay: Antibacterial activity against Klebsiella aerogenes WRL CN 345 strain.; format: functional, WRL CN 375; settings: Klebsiella aerogenes, WRL CN 375; read-out: MIC
Staphylococcus aureus [5] = assay: Antibacterial activity against methicillin-resistant Staphylococcus aureus (MRSA) PHLS M1 strain.; format: functional
How it was run: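 Read-out is the minimum inhibitory concentration, reported in µM. Amoxycillin is tested alongside as the reference antibiotic.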

[6] = test system: Mycolicibacterium fortuitum; assay: Antibacterial activity against Mycobacterium fortuitum NCTC 10394 strain.; format: functional
[7] = Antibacterial activity against Proteus vulgaris NCTC 4175 strain; na = not active; format: functional
Staphylococcus aureus [8] = assay: Antibacterial activity against Staphylococcus aureus NCTC 6571 strain.; format: functional
Enterococcus faecalis [9] = assay: Antibacterial activity against Streptococcus faecalis NCTC 775 strain.; format: functional
[10] = Antifungal activity against Candida albicans NCPF 3179 strain; na = not active; format: functional
Enterobacter cloacae = assay: Antibacterial activity against Enterobacter cloacae NCTC 10005 strain.; format: functional, organism-based
Klebsiella aerogenes [11] = assay: Antibacterial activity against Klebsiella aerogenes WRL CN 345 strain; na = not active; format: functional, organism-based
Staphylococcus aureus [12] = assay: Antibacterial activity against MRSA PHLS M1 strain; na = not active; format: functional, organism-based
[13] = test system: Mycolicibacterium fortuitum; assay: Antibacterial activity against Mycobacterium fortuitum NCTC 10394 strain; na = not active; format: functional, organism-based
Staphylococcus aureus [14] = assay: Antibacterial activity against Staphylococcus aureus NCTC 6571 strain; na = not active; format: functional, organism-based
Proteus vulgaris = assay: Antibacterial activity against Proteus vulgaris NCTC 4175 strain.; format: functional
Aspergillus niger [15] = assay: Antifungal activity against Aspergillus niger IMI17454 strain; na = not active; format: functional
Enterococcus faecalis [16] = assay: Antibacterial activity against Streptococcus faecalis NCTC 775 strain; na = not active; format: functional, organism-based
Aspergillus nidulans [17] = assay: Antifungal activity against Aspergillus nidulans CABI 0160037 strain; na = not active; format: functional

SMILES	MIC (Aspergillus niger [1]) [µM]	MIC (Aspergillus nidulans [2]) [µM]	MIC (Candida albicans) [µM]	MIC (Escherichia coli)	MIC [3] [µM]	MIC (Klebsiella aerogenes [4]) [µM]	MIC (Staphylococcus aureus [5])	MIC [6] [µM]	MIC [7]	MIC (Staphylococcus aureus [8]) [µM]	MIC (Enterococcus faecalis [9]) [µM]	MIC [10]	MIC (Enterobacter cloacae)	MIC (Klebsiella aerogenes [11])	MIC (Staphylococcus aureus [12])	MIC (Staphylococcus aureus [14])	MIC (Proteus vulgaris) [µM]	MIC (Aspergillus niger [15])	further results
CC(C)c1sc(NC(=O)c2cc(NC=O)cn2C)nc1C(=O)Nc1cc(C(=O)NCCCN(C)C)n(C)c1	38.1 (≈ 20.7 µg/mL)	9.5 (≈ 5.16 µg/mL)	38.1 (≈ 20.7 µg/mL)	inactive	9.5 (≈ 5.16 µg/mL)	38.1 (≈ 20.7 µg/mL)	19.1 µM (≈ 10.4 µg/mL)	19 (≈ 10.3 µg/mL)	inactive	4.8 (≈ 2.6 µg/mL)	9.5 (≈ 5.16 µg/mL)								
CC(=O)Nc1cc(C(=O)Nc2cc(C(=O)Nc3nc(C(=O)NCCCN(C)C)c(C(C)C)s3)n(C)c2)n(C)c1	74.5 (≈ 41.5 µg/mL)			inactive					inactive		74.5 (≈ 41.5 µg/mL)	inactive	inactive	inactive	inactive	inactive			MIC [13]: inactive
CC(C)n1cc(NC(=O)c2cc(NCc3ccccc3)cn2C)cc1C(=O)Nc1cc(C(=O)NCCCN(C)C)n(C)c1	147 (≈ 86.3 µg/mL)	73.5 (≈ 43.1 µg/mL)	147 (≈ 86.3 µg/mL)	inactive		147 (≈ 86.3 µg/mL)		73.5 (≈ 43.1 µg/mL)	inactive	147 (≈ 86.3 µg/mL)	147 (≈ 86.3 µg/mL)		inactive		inactive				
CC1(C)S[C@@H]2[C@H](NC(=O)[C@H](N)c3ccc(O)cc3)C(=O)N2[C@H]1C(=O)O [AMOXICILLIN]					4 (≈ 1.46 µg/mL)	8.1 (≈ 2.96 µg/mL)	16.1 µM (≈ 5.88 µg/mL)	16.1 (≈ 5.88 µg/mL)		0.49 (≈ 0.179 µg/mL)	0.49 (≈ 0.179 µg/mL)						4 (≈ 1.46 µg/mL)		
CC(=O)Nc1cc(C(=O)Nc2cc(C(=O)Nc3cc(C(=O)NCCCN4CCN(C)CC4)n(C)c3)n(CCC(C)C)c2)n(C)c1		136 (≈ 84.6 µg/mL)		inactive		136 (≈ 84.6 µg/mL)		136 (≈ 84.6 µg/mL)				inactive	inactive		inactive	inactive	136 (≈ 84.6 µg/mL)	inactive	MIC (Enterococcus faecalis [16]): inactive
CN(C)CCCNC(=O)c1cc(NC(=O)c2cc(NC(=O)c3cc(NC=O)cn3C)cn2C2CCCC2)cn1C			75.3 (≈ 41.5 µg/mL)	inactive			75.3 µM (not active) (≈ 41.5 µg/mL)	75.3 (≈ 41.5 µg/mL)	inactive	75 (≈ 41.3 µg/mL)	75 (≈ 41.3 µg/mL)		inactive	inactive				inactive	
COc1cccc(C(=O)Nc2cc(C(=O)Nc3cc(C(=O)Nc4cc(C(=O)NCCCN5CCN(C)CC5)n(C)c4)n(CCC(C)C)c3)n(C)c2)c1	121 (≈ 86.4 µg/mL)	30.2 (≈ 21.6 µg/mL)	121 (≈ 86.4 µg/mL)	inactive	121 (≈ 86.4 µg/mL)	121 (≈ 86.4 µg/mL)	121 µM (≈ 86.4 µg/mL)	121 (≈ 86.4 µg/mL)		60 (≈ 42.8 µg/mL)	60.4 (≈ 43.1 µg/mL)						121 (≈ 86.4 µg/mL)		
CC(C)c1sc(NC(=O)c2cc(NC(=O)c3cc(NC=O)cn3C)cn2C)nc1C(=O)NCCCN(C)C	76.1 (≈ 41.3 µg/mL)	76.1 (≈ 41.3 µg/mL)	76.1 (≈ 41.3 µg/mL)	inactive	76.2 (≈ 41.4 µg/mL)	76.2 (≈ 41.4 µg/mL)	38.1 µM (≈ 20.7 µg/mL)	19 (≈ 10.3 µg/mL)		4.7 (≈ 2.55 µg/mL)	9.5 (≈ 5.16 µg/mL)						9.5 (≈ 5.16 µg/mL)		
CC(C)CCn1cc(NC(=O)c2cc(NC=O)cn2C)cc1C(=O)Nc1cc(C(=O)NCCCN(C)C)n(C)c1			150 (≈ 82.9 µg/mL)	inactive	150 (≈ 82.9 µg/mL)	37.5 (≈ 20.7 µg/mL)	150 µM (≈ 82.9 µg/mL)	37.5 (≈ 20.7 µg/mL)		150 (≈ 82.9 µg/mL)	57.5 (≈ 31.8 µg/mL)						150 (≈ 82.9 µg/mL)	150 µM (≈ 82.9 µg/mL)	MIC (Aspergillus nidulans [17]): inactive
CC(C)n1cc(NC(=O)c2cc(NC(=O)c3cc(NC=O)cn3C(C)C)cn2C)cc1C(=O)NCCCN(C)C		150 (≈ 82.9 µg/mL)	75 (≈ 41.5 µg/mL)	inactive			150 µM (≈ 82.9 µg/mL)		inactive				inactive	inactive		inactive		inactive	MIC [13]: inactive; MIC (Enterococcus faecalis [16]): inactive
CC(=O)Nc1cc(C(=O)Nc2cc(C(=O)Nc3cc(C(=O)NCCCN4CCOCC4)n(C)c3)n(CCC(C)C)c2)n(C)c1				inactive				140 (≈ 85.2 µg/mL)	inactive			inactive	inactive	inactive	inactive	inactive		inactive	MIC (Aspergillus nidulans [17]): inactive; MIC (Enterococcus faecalis [16]): inactive
COc1cccc(C(=O)Nc2cc(C(=O)Nc3cc(C(=O)Nc4cc(C(=O)NCCCN(C)C)n(C)c4)n(CCC(C)C)c3)n(C)c2)c1				inactive			2 µM (≈ 1.32 µg/mL)	32.4 (≈ 21.3 µg/mL)	inactive	16.2 (≈ 10.7 µg/mL)	16.2 (≈ 10.7 µg/mL)	inactive	inactive	inactive				inactive	
